Measurements reported in paper PMC8137579 (Cancer research, 2021).
“Also recorded” adds a separate entry of the source. Like-named read-outs stand apart in the source and are kept apart here.

Tests used:
[1] = system: PDGx XD456 glioma cell line; test: cell cycle analysis; type: cell-based, human; conditions: 10 uM for 18 hours
U251 cell line [2] = test: soft agar colony formation assay, U251; type: cell-based
Procedure, shortened: (§1)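 Soft agar format: cells embedded in a 0.45% low-melting agarose top layer over a 0.9% agarose bottom layer. Colonies were stained with 0.1% crystal violet and counted after three weeks. n=3 attached, n=4 soft agar; Student t-test.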

aqueous solubility = type: physicochemical
kinases = test: SelectScreen kinase profiling; type: biochemical; conditions: compared to the parent SRI-41664
Procedure, shortened: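 Done as an outsourced SelectScreen kinase profiling service. 10-point titrations were run against NTRK1, AAK1, IRAK1, PIM1 and cMET kinases.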

[3] = system: U251 cells expressing Fluc construct; test: split firefly luciferase assay, control reporter; type: cell-based
Procedure, shortened: (§2)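 Stable U251 lines carried doxycycline-inducible HuR-Nluc plus HuR-Cluc (dimer reporter) or full-length Fluc (control reporter), kept under hygromycin B and G418. 30,000–50,000 cells/well were induced with doxycycline 0.75 ug/ml for 48 h, then given test compound or vehicle for 6 h. Luminescence was read with D-luciferin substrate.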

primary human astrocytes = test: toxicity in primary human astrocytes; type: cell-based
Procedure, shortened: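 Primary human neurons (poly-L-lysine plates) or astrocytes were treated up to 25 uM for 48 h. Cells were fixed in 3.7% paraformaldehyde (pH 7.4) for 13 min, permeabilised with 0.3% Triton X-100 and blocked with 3% BSA/glycine. Staining used anti-cleaved caspase-3 (1:200, overnight 4°C) and Alexa 594 secondary, with DAPI counterstain. Percent positive cells was scored; at least three experiments.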

[4] = system: Bcl2 and Mcl1 protein levels; test: western blot of Bcl2 and Mcl1 proteins in cytoplasmic fractions; type: cell-based; conditions: U251 and XD456; 10 uM for 48 hours
Procedure, shortened: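 U251 and PDGx XD456 cells were treated for 48 h with test compound or vehicle. Nuclear and cytoplasmic fractions were separated with NE-PER reagents and verified by lamin A/C (nuclear) and tubulin alpha (cytoplasmic). Bcl2 and Mcl1 were detected by western blot.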

U251 cell line [5] = test: attached cell colony formation assay, U251; type: cell-based
HuR protein = test: western blot of HuR protein levels; type: cell-based
LN229 glioma cell line [6] = test: PrestoBlue cell viability assay, LN229; type: cell-based; conditions: read-out: IC50 cell viability, 48 hours of treatment
Procedure, shortened: (§3)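 PrestoBlue viability read-out after 48 h exposure to the test compound. U251 and LN229 were grown in DMEM/F12 with 10% FBS, 2 mM L-glutamine and 100 U/ml penicillin/streptomycin. Data were normalised to vehicle-treated cells, and dose-response curves were fitted with the Boltzmann equation to give IC50; n=5 per cell line.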

[7] = system: PDGx XD456 intracranial glioma; test: in vivo mouse intracranial glioma model; set-up: species or system athymic nude mice; conditions: 15 mg/kg, twice a day for three weeks, intraperitoneal
Procedure, shortened: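 Athymic nude mice bore intracranial PDGx XD456 cells transduced with firefly luciferase and EGFP. After 4.5 days of tumour establishment, mice were randomised to vehicle or test compound, 15 mg/kg ip twice daily for three weeks. Tumour bioluminescence (radiance) was imaged at weeks 2 and 3, with body weight tracked; n=5, Student t-test. Brain slices were checked for EGFP and immunostained for HuR, Bcl2 and Mcl1.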

U251 glioma cell line [8] = test: PrestoBlue cell viability assay, U251; type: cell-based
Procedure, shortened: as §3

Mcl1 mRNA = test: Taqman quantification of Mcl1 mRNA in glioma cell lines; type: cell-based; conditions: for average decrease of Mcl1/18S mRNA ratio: 10 uM for 24 hours
Procedure, shortened: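 Glioma cells (U251, U87, LN229) were exposed to 10 uM test compound or vehicle for 24 h. mRNA was isolated with RNeasy Mini Kit and QIAshredder columns. Bcl2, Mcl1 and 18S transcripts were quantified by Taqman gene-specific probes. Bcl2/18S and Mcl1/18S ratios were compared with vehicle control; three experiments.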

[9] = in vivo pharmacokinetic assessment; set-up: species or system C57Bl/6 mice; conditions: mouse
[10] = target: interaction of the HuR protein with Bcl2 and Mcl1 mRNAs (Homo sapiens, UniProt Q15717); test: HuR/mRNA co-immunoprecipitation assay; type: cell-based; conditions: U251 cells
Procedure, shortened: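 Run in U251 cells with the RiboCluster Profiler RIP-assay kit and a polyclonal anti-HuR antibody. Co-precipitated Bcl2 and Mcl1 transcripts and 18S RNA were quantified by Taqman with gene-specific probes. Binding was compared with vehicle-treated control.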

[11] = system: PDGx XD456 glioma cell line; test: PrestoBlue cell viability assay, XD456; type: cell-based, human; conditions: read-out: IC50 cell viability, 48 hours of treatment
LN229 glioma cell line [12] = test: cell cycle analysis; type: cell-based; conditions: 10 uM for 18 hours
[13] = system: cleaved caspase-3 and cleaved PARP; test: western blot of apoptosis markers; type: cell-based; conditions: glioma cell lines; 10 uM for 48 hours
Procedure, shortened: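 Glioma cell lines were given 10 uM test compound or vehicle for 48 h. Cleaved PARP and cleaved caspase-3 were probed by western blot.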

U251 glioma cell line [14] = test: cell cycle analysis; type: cell-based; conditions: 10 uM for 18 hours
[15] = target: HuR dimerization (HuR-Nluc + HuR-Cluc reporter, U251 cells) (Homo sapiens, UniProt Q15717); test: cell-based split firefly luciferase - HuR dimerization assay
Procedure, shortened: as §2

XD456 cell line [16] = test: attached cell colony formation assay, XD456; type: cell-based, human
XD456 cell line [17] = test: soft agar colony formation assay, XD456; type: cell-based, human
Procedure, shortened: as §1

Bcl2 mRNA = test: Taqman quantification of Bcl2 mRNA in glioma cell lines; type: cell-based; conditions: 10 uM for 24 hours
primary human neurons = test: toxicity in primary human neurons; type: cell-based

HuR dimerization (HuR-Nluc + HuR-Cluc reporter, U251 cells), sequence (Q15717 2-326 limits assumed): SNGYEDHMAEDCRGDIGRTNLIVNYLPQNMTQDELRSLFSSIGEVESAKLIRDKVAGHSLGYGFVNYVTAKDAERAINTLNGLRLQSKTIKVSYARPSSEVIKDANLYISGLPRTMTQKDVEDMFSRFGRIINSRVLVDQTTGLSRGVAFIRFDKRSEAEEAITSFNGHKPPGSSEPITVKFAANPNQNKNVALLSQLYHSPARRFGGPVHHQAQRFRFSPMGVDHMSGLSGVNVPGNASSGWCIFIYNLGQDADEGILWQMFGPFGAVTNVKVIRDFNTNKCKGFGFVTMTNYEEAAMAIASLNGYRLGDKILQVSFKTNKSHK
interaction of the HuR protein with Bcl2 and Mcl1 mRNAs, sequence (Q15717 2-326 limits assumed): as above

CN(c1ccc2ncc(-c3ccc4cn[nH]c4c3)n2n1)C1CCOCC1 [SRI-42127]
increase of cells in G1 phase compared to control [1]: 210±40% | reduction of cells in S phase compared to control [1]: 70±3% | number of colonies (U251 cell line [2]; 3uM): 90±70 | number of colonies (U251 cell line [2]; 10 uM): No significant numbers of colonies were detected | aqueous solubility (aqueous solubility): readily soluble | kinase inhibition potential (kinases): reduced kinase inhibition potential | half inhibition in the control reporter assay [3]: half inhibitions were not reached | astrocyte cytotoxicity (primary human astrocytes; concentrations below 15 uM): low neuronal and astrocyte cytotoxicity | cleaved caspase-3 activation in astrocytes (primary human astrocytes; up to 15 uM): did not observe significant alterations | Bcl2 and Mcl1 protein levels in cytoplasmic fractions compared to control [4]: dramatic reduction | number of colonies (U251 cell line [5]; 3uM): 49±28 | number of colonies (U251 cell line [5]; 10 uM): No significant numbers of colonies were detected | total HuR protein levels (HuR protein; 3 uM and 10 uM, 8–12 hours of treatment): did not alter | HuR cytoplasmic levels versus control (HuR protein; prolonged treatment): decrease | IC50 (LN229 glioma cell line [6]): 3200 ± 600 nM | tumor progression (tumor reporter luminescence signal) compared to control group [7]: reduction of tumor progression; also recorded: not statistically significant | weight changes compared to the control group [7]: not significant | IC50 for inhibition of cell viability, after enhancement of HuR-dimer formation by two fold (U251 glioma cell line [8]; U251 with dox-inducible HuR-dimerization reporters, 48 hours): 8000 ± 800 nM | IC50 (U251 glioma cell line [8]; read-out: IC50 cell viability, U251, 48 hours of treatment): 2800 ± 600 nM | IC50 (U251 glioma cell line [8]; read-out: IC50 for inhibition of cell viability, before enhancement of HuR-dimer formation, U251 with dox-inducible HuR-dimerization reporters, 48 hours): 2800 ± 400 nM | average decrease of Mcl1/18S mRNA ratio (Mcl1 mRNA; LN229): 87±8% | average decrease of Mcl1/18S mRNA ratio (Mcl1 mRNA; U87): 86±7% | average decrease of Mcl1/18S mRNA ratio (Mcl1 mRNA; U251): 95±3% | average decrease of Mcl1/18S mRNA ratio (Mcl1 mRNA; XD456): 90±9% | reduction in Mcl1 mRNA compared to control (Mcl1 mRNA; range over U251, U87, LN229, XD456, 10 uM, 24 h): 87–95% | brain-to-plasma concentration ratio [9]: 0.42±0.05 | BBB permeability ([9]; in vivo): superior BBB permeability | half-life ([9]; 10 mg/kg by IP): 9.6 min | interaction of HuR protein with Bcl2 and Mcl1 mRNAs compared to control [10]: significant reduction | IC50 [11]: 4000 ± 600 nM | increase of cells in G1 phase compared to control (LN229 glioma cell line [12]): 56±28% | reduction of cells in S phase compared to control (LN229 glioma cell line [12]): 60±3% | signs of apoptosis [13]: cleaved caspase-3 and cleaved PARP | increase of cells in G1 phase compared to control (U251 glioma cell line [14]): 97±33% | reduction of cells in S phase compared to control (U251 glioma cell line [14]): 65±4% | maximum inhibition of HuR dimerization ([15]; 6 hours of cell treatment): 90±1% | IC50 for inhibition of HuR dimerization, after increase in HuR dimerization by two fold ([15]; U251 with dox-inducible HuR-dimerization reporters, 6 hours): 1900 ± 100 nM | HuR inhibition potential in the presence of kinase inhibitors ([15]; all evaluated kinase inhibitors): retained its HuR inhibition potential | IC50 ([15]; read-out: IC50 for inhibition of HuR dimerization, before increase in HuR dimerization, U251 with dox-inducible HuR-dimerization reporters, 6 hours): 1200 ± 100 nM | IC50 ([15]; read-out: IC50 of inhibition of HuR dimerization, U251 cells co-expressing HuR-Nluc and HuR-Cluc, 6 hours of treatment): 1200 ± 200 nM | number of colonies (XD456 cell line [16]; 3uM): 34±12 | number of colonies (XD456 cell line [16]; 10 uM): No significant numbers of colonies were detected | number of colonies (XD456 cell line [17]; 3uM): 39±6 | number of colonies (XD456 cell line [17]; 10 uM): No significant numbers of colonies were detected | average decrease of Bcl2/18S mRNA ratio (Bcl2 mRNA; LN229): 95±2% | average decrease of Bcl2/18S mRNA ratio (Bcl2 mRNA; U87): 95±2% | average decrease of Bcl2/18S mRNA ratio (Bcl2 mRNA; U251): 96±2% | average decrease of Bcl2/18S mRNA ratio (Bcl2 mRNA; XD456): 96±2% | decline of cellular metabolism of neurons (primary human neurons; 25 uM for 48 hours): about 44% | neuronal cytotoxicity (primary human neurons; concentrations below 15 uM): low neuronal and astrocyte cytotoxicity | cell numbers and cell sprouting of neurons (primary human neurons; up to 15 uM for 48 hours): remained unchanged | morphological changes of neurons (primary human neurons; up to 15 uM for 48 hours): no morphological changes | cleaved caspase-3 immunostaining in neurons (primary human neurons; up to 15 uM, 48 hours): no significant alterations
